This note sets out measurements from ChEMBL document CHEMBL1158564, “Synthesis and biological evaluation of 1,4-diazepane derivatives as T-type calcium channel blockers” (Bioorg Med Chem Lett, 2010).

Each structure is given as a SMILES string.

The target in data set [1] is T1, Voltage-dependent T-type calcium channel subunit alpha-1G (Homo sapiens, UniProt O43497). As to the kind of experiment: Inhibition of T-type calcium channel alpha1G expressed in human HEK293 cells assessed as inhibition of KCl-induced increase in calcium level at 10 uM after 60 mins by FDSS6000 assay.
The target in data set [2] is T1, Voltage-dependent T-type calcium channel subunit alpha-1G. Briefly: Inhibition of T-type calcium channel alpha1G expressed in human HEK293 cells assessed as inhibition of peak currents by whole-cell patch-clamp method. In kind it is cell-based. The gist of the method:
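Whole-cell recording of α1G T-type Ca²⁺ currents, evoked every 15 s by a 50 ms depolarizing step from −100 mV to −30 mV. Peak-current inhibition was measured across compound concentrations. IC50 was obtained by fitting raw data to dose–response curves.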

Data set [3] in a line: Ratio of drug level in brain to plasma in iv dosed rat. In kind it is ADME, organism-based. The note with it: read-out: BPR. The procedure, abridged:
(§1)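 Rat plasma pharmacokinetics after intravenous (n = 4) or oral (n = 3) dosing. Brain-to-plasma ratio, Cmax, Tmax, half-life, Vdss and oral bioavailability were derived per route. Values are given as mean with standard deviation.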

A short description of data set [4]: Cmax in po dosed rat. Format: ADME, organism-based. On the set-up: route oral. To be noted: in vivo. The procedure, abridged:
as §1

The target in data set [5] is Voltage-dependent N-type calcium channel subunit alpha-1B (Homo sapiens, UniProt Q00975). Briefly: Inhibition of N-type calcium channel Alpha-1B.
The nature of data set [6]: Half life in po dosed rat. In kind it is ADME, organism-based. To be noted: in vivo. The procedure, abridged:
as §1

Data set [7] can be described thus: Oral bioavailability in rat. In kind it is ADME, organism-based. The note with it: in vivo. The gist of the method:
as §1

Data set [8] can be described thus: Half life in iv dosed rat. In kind it is ADME, organism-based. To be noted: in vivo. The procedure, abridged:
as §1

Data set [9] addresses Voltage-gated inwardly rectifying potassium channel KCNH2 (Homo sapiens, UniProt Q12809). As to the kind of experiment: Inhibition of human ERG.
A short description of data set [10]: Ratio of drug level in brain to plasma in po dosed rat. In kind it is ADME, organism-based. To be noted: read-out: BPR. The procedure, abridged: as §1
Data set [11] in a line: Tmax in po dosed rat. Format: ADME, organism-based. The note with it: in vivo. The gist of the method:
as §1

Data set [12] is described as follows: Volume of distribution at steady state in iv dosed rat. Format: ADME, organism-based. To be noted: in vivo, read-out: Vdss. The procedure, abridged:
as §1

T1 sequence (O43497 whole entry): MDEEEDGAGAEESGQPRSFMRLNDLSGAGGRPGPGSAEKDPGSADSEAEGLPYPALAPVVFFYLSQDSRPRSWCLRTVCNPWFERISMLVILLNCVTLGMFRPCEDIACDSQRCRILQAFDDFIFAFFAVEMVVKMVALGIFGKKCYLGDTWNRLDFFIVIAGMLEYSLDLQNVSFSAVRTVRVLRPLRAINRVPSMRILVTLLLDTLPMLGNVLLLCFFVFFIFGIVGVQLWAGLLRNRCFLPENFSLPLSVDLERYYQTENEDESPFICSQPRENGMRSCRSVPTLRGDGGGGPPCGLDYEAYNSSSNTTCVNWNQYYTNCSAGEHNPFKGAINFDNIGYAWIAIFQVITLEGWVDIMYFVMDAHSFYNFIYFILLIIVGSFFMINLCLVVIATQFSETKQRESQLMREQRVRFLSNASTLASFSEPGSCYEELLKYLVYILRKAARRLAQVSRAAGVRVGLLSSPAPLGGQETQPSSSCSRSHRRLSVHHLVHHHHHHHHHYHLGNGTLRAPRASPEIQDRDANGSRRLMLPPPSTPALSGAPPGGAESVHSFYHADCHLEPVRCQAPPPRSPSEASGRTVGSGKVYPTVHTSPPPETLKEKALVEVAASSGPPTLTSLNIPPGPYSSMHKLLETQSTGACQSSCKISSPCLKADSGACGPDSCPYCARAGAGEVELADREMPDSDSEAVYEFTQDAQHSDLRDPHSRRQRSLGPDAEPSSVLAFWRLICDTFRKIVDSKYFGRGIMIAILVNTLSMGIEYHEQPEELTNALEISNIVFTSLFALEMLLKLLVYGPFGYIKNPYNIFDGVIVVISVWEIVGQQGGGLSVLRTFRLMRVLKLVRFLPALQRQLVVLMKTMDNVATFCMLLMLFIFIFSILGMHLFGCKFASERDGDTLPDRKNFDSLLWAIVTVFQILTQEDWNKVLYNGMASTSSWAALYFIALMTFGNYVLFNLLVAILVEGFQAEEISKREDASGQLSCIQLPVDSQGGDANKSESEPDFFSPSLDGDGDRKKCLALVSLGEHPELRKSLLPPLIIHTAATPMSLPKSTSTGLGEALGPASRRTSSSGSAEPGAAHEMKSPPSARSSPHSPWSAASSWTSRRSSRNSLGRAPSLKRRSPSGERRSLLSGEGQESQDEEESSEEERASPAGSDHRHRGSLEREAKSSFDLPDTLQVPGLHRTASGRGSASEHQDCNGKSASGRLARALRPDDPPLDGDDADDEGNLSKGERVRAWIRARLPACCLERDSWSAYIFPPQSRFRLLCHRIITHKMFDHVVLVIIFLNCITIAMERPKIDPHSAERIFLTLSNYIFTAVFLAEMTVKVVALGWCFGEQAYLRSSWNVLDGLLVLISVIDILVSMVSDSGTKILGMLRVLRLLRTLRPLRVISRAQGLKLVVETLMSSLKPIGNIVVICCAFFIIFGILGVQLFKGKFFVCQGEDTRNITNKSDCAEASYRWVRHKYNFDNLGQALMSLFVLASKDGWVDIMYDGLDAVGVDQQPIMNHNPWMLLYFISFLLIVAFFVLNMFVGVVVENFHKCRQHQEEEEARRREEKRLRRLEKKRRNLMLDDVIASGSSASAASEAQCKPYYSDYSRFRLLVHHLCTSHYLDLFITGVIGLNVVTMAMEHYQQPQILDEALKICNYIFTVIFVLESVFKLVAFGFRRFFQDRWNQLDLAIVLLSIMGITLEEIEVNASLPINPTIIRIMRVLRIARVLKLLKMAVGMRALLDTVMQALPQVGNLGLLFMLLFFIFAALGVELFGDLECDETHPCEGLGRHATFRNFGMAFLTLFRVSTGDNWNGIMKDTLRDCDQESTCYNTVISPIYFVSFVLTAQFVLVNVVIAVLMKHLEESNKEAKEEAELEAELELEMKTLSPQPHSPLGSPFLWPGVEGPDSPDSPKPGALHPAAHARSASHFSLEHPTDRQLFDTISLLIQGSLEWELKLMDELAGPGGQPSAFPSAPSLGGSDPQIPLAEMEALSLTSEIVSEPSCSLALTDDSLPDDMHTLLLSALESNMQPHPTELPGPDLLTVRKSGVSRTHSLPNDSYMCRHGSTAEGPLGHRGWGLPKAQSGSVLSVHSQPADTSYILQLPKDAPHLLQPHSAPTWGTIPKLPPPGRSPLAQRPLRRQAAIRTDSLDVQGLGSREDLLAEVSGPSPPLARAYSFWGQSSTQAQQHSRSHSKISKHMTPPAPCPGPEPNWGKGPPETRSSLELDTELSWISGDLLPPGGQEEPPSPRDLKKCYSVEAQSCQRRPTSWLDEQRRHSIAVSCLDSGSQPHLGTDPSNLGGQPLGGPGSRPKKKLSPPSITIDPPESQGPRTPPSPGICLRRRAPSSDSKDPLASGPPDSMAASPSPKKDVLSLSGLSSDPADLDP
Voltage-dependent N-type calcium channel subunit alpha-1B, sequence (Q00975 whole entry): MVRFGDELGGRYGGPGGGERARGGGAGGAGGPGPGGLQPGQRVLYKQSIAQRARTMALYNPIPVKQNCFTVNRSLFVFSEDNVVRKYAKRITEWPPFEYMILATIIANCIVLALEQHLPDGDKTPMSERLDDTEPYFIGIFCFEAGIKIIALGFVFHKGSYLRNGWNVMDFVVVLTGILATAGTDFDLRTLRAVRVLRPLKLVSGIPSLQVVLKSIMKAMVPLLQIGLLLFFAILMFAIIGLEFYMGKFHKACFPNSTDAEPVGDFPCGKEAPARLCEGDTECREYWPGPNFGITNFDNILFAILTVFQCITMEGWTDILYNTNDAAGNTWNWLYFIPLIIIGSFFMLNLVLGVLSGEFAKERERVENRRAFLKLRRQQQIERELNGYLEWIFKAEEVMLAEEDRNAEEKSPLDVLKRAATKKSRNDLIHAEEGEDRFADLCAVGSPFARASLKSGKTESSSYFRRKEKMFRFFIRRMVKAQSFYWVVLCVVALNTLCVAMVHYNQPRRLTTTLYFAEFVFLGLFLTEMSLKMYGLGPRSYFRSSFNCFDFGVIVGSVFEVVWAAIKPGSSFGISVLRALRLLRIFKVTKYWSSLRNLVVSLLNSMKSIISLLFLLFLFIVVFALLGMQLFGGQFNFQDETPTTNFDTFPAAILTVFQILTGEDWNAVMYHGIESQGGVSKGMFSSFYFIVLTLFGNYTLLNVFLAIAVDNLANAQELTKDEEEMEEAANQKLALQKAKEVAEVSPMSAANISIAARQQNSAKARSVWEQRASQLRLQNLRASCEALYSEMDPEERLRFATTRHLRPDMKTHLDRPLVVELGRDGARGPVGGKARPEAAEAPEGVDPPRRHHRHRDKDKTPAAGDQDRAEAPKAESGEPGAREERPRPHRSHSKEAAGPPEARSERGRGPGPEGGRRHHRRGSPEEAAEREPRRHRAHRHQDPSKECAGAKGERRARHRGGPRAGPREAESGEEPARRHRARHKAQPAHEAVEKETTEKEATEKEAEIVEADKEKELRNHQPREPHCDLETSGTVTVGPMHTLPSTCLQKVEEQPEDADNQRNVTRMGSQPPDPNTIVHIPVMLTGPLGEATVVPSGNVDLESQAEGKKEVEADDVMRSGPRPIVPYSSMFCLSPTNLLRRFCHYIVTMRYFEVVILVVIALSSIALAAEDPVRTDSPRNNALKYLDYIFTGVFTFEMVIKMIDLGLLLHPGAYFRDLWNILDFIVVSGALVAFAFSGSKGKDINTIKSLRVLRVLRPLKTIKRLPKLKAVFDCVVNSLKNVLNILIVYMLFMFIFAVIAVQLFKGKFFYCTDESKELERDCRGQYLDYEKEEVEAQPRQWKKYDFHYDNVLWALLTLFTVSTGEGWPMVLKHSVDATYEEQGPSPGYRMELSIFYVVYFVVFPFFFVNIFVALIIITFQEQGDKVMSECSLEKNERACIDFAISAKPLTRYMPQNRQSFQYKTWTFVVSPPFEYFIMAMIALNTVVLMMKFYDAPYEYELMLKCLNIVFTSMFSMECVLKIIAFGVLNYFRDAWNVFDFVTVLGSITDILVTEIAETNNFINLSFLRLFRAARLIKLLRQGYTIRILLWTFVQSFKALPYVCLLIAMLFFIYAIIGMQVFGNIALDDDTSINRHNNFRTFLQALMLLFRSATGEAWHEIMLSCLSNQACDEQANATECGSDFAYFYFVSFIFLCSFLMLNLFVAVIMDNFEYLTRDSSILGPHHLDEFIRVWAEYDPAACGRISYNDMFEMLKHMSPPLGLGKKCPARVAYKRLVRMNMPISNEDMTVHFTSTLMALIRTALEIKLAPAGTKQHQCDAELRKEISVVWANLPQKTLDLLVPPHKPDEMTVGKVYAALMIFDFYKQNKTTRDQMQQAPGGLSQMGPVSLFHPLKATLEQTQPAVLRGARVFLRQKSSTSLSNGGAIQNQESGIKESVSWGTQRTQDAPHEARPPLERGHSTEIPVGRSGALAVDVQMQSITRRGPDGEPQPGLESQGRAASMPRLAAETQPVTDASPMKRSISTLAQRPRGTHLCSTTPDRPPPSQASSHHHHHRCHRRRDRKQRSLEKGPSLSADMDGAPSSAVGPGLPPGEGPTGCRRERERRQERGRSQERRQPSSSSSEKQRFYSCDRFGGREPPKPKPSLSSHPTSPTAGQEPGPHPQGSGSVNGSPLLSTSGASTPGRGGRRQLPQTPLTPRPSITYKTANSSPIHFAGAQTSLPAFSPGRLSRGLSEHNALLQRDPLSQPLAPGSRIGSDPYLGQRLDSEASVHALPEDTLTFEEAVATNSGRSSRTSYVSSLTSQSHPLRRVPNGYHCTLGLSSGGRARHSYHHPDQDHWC

The inhibition is the relative decrease from the control value, in per cent. As for `Cc1cccc(NCC(=O)N2CCCN(Cc3nc4ccccc4[nH]3)CC2)c1`, the inhibition in data set [1] was determined as 8.48%. `O=C(CN1CCCN(Cc2nc3ccccc3[nH]2)CC1)Nc1cccc(Cl)c1`: the inhibition in [1] was found to be 41.7%. Turning to `Cc1ccccc1NCC(=O)N1CCCN(Cc2nc3ccccc3[nH]2)CC1`, the inhibition in [1] turned out to be 7.04%. On to `O=C(CNc1ccc(C(F)(F)F)cc1)N1CCCN(Cc2nc3ccccc3[nH]2)CC1`, for which the inhibition in data set [1] came out at 28.2%. Regarding `O=C(CNc1ccc(F)cc1)N1CCCN(Cc2nc3ccccc3[nH]2)CC1`, the inhibition in data set [1] was 12.8%.

For the compound `O=C(CNc1ccccc1F)N1CCCN(Cc2nc3ccccc3[nH]2)CC1`, the inhibition in data set [1] was determined as 22.3%. Broadly, the IC50 is the midpoint of a concentration-inhibition curve. Take `CCc1cccc(CC)c1NCC(=O)N1CCCN(Cc2nc3ccccc3[nH]2)CC1`: the IC50 in data set [2] is 4000 nM. The inhibition in [1] was determined as 62.4%. For the compound `Cc1ccc(NC(=O)CN2CCCN(Cc3nc4ccccc4[nH]3)CC2)c(C)c1`, in data set [1], the inhibition was determined as 47.6%. As a reminder, the Cmax is the peak of the concentration-time curve. The term half-life denotes the time needed for the level to fall by half in the phase considered. By bioavailability is commonly meant the share of a dose that reaches the circulation, judged against a reference dose that is usually intravenous. Read a low bioavailability as little systemic uptake. A word on the Tmax: it is the time at which the peak concentration occurs. Regarding `O=C(CN1CCCN(Cc2nc3ccccc3[nH]2)CC1)Nc1ccc(C(F)(F)F)cc1`, the figures for the Kp in [3] and in data set [10] were 0.438 and 0.105, respectively. The Cmax in data set [4] turned out to be 2280 ng/mL. Moreover, the IC50 came out at 28700 nM in data set [5], 1230 nM in data set [2] and 4970 nM in data set [9]. In addition, the half-life in [6] worked out at 4.34 h; in data set [8], 5.67 h. For the same compound, the bioavailability in [7] is 43.4%. Further, the inhibition in [1] is 60.7%. Besides, the Tmax in [11] was 2 h. The Vd in [12] came out at 2.33 L/kg. Turning to `Cc1ccc(NC(=O)CN2CCCN(Cc3nc4ccccc4[nH]3)CC2)cc1`, in data set [1], the inhibition was 44.8%. Same read-out and setting: next, `Cc1cccc(NC(=O)CN2CCCN(Cc3nc4ccccc4[nH]3)CC2)c1`: 54.8%.

As to `O=C(CNc1ccccc1C(F)(F)F)N1CCCN(Cc2nc3ccccc3[nH]2)CC1`, the values for the IC50 in [2] and in data set [9] were 3170 nM and 1320 nM, respectively. Further, the inhibition in data set [1] was found to be 66%. With `O=C(CN1CCCN(Cc2nc3ccccc3[nH]2)CC1)Nc1ccccc1C(F)(F)F`, the inhibition in data set [1] was determined as 41.7%. Turning to `COCC(=O)O[C@]1(CCN(C)CCCc2nc3ccccc3[nH]2)CCc2cc(F)ccc2[C@@H]1C(C)C` [MIBEFRADIL], the IC50 in [5] stood at 1340 nM. For the compound `Cc1cccc(C)c1NC(=O)CN1CCCN(Cc2nc3ccccc3[nH]2)CC1`, in data set [1], the inhibition turned out to be 39.8%. Take `O=C(CNc1cccc(F)c1)N1CCCN(Cc2nc3ccccc3[nH]2)CC1`: the inhibition in data set [1] turned out to be 7.52%. Still for that read-out and setting: the same measure for `Cc1cccc(C)c1NCC(=O)N1CCCN(Cc2nc3ccccc3[nH]2)CC1`: 29.5%; for `Cc1ccc(NCC(=O)N2CCCN(Cc3nc4ccccc4[nH]3)CC2)cc1`: 16.4%.

`O=C(CN1CCCN(Cc2nc3ccccc3[nH]2)CC1)Nc1ccccc1Cl`: the IC50 in [2] came out at 1470 nM. In [1], the inhibition is 56.8%.

Consider `O=C(CN1CCCN(Cc2nc3ccccc3[nH]2)CC1)Nc1cccc(F)c1`, for which the inhibition in data set [1] stood at 46.4%. Turning to `O=C(CNc1ccc(Cl)cc1)N1CCCN(Cc2nc3ccccc3[nH]2)CC1`, the inhibition in [1] worked out at 36.9%.

With `O=C(CNc1cccc(Cl)c1)N1CCCN(Cc2nc3ccccc3[nH]2)CC1`, in data set [1], the inhibition stood at 40.9%.

For `O=C(CNc1ccccc1Cl)N1CCCN(Cc2nc3ccccc3[nH]2)CC1`, the inhibition in data set [1] was 32.2%. Consider `Cc1ccc(NC(=O)CN2CCCN(Cc3nc4ccccc4[nH]3)CC2)cc1C`, for which, in [2], the IC50 is 2390 nM. For the same compound, the inhibition in [1] was 56.2%. Take `COc1cccc(NCC(=O)N2CCCN(Cc3nc4ccccc4[nH]3)CC2)c1`: the inhibition in data set [1] stood at 1.54%.

Take `CCc1cccc(CC)c1NC(=O)CN1CCCN(Cc2nc3ccccc3[nH]2)CC1`: the IC50 in data set [2] came to 2080 nM. Besides, in data set [1], the inhibition turned out to be 57.4%. In the case of `Cc1ccccc1NC(=O)CN1CCCN(Cc2nc3ccccc3[nH]2)CC1`, in data set [1], the inhibition worked out at 51.8%. In the case of `COc1cccc(NC(=O)CN2CCCN(Cc3nc4ccccc4[nH]3)CC2)c1`, the inhibition in data set [1] was 46.1%. For the compound `O=C(CNc1cccc(C(F)(F)F)c1)N1CCCN(Cc2nc3ccccc3[nH]2)CC1`, the inhibition in data set [1] is 27.3%. For the compound `O=C(CN1CCCN(Cc2nc3ccccc3[nH]2)CC1)Nc1ccc(F)cc1`, the inhibition in data set [1] worked out at 46.6%. Still for that read-out and setting: next, `COc1ccc(NC(=O)CN2CCCN(Cc3nc4ccccc4[nH]3)CC2)cc1`: 32.4%. Turning to `Cc1ccc(NCC(=O)N2CCCN(Cc3nc4ccccc4[nH]3)CC2)cc1C`, the inhibition in data set [1] was determined as 16.5%.

`Cc1ccc(NCC(=O)N2CCCN(Cc3nc4ccccc4[nH]3)CC2)c(C)c1`: the inhibition in [1] was found to be 21.1%.

For `COc1ccc(NCC(=O)N2CCCN(Cc3nc4ccccc4[nH]3)CC2)cc1`, the inhibition in data set [1] amounted to 0.92%.

`COc1ccccc1NCC(=O)N1CCCN(Cc2nc3ccccc3[nH]2)CC1`: the inhibition in data set [1] was found to be 8.29%. Take `O=C(CN1CCCN(Cc2nc3ccccc3[nH]2)CC1)Nc1ccc(Cl)cc1`: the inhibition in [1] worked out at 51.3%. The same measure, in the same setting: next, `O=C(CN1CCCN(Cc2nc3ccccc3[nH]2)CC1)Nc1cccc(C(F)(F)F)c1`: 60.1%. On to `O=C(CN1CCCN(Cc2nc3ccccc3[nH]2)CC1)Nc1ccccc1F`, for which the inhibition in data set [1] amounted to 32.4%.

As for `COc1ccccc1NC(=O)CN1CCCN(Cc2nc3ccccc3[nH]2)CC1`, the IC50 in data set [2] was determined as 12600 nM. Also, the inhibition in [1] came to 59.1%.
